Test results as given in ChEMBL document CHEMBL2424622, “Development of amino-pyrimidine inhibitors of c-Jun N-terminal kinase (JNK): kinase profiling guided optimization of a 1,2,3-benzotriazole lead” (Bioorg Med Chem Lett, 2013).

What was measured:
[1] = target: Tyrosine-protein kinase Fyn (Homo sapiens) (UniProt P06241); test: Competitive binding affinity to FYN (unknown origin) at 10 uM in presence of ATP relative to control
How it was run: (§1)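 In vitro ATP-site competition binding assay, part of profiling against a diverse panel of 128 kinases. Each compound was tested at a single concentration of 10 µM. Kinome selectivity was summarized as S15 selectivity scores.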

[2] = target: Tyrosine-protein kinase FRK (Homo sapiens) (UniProt P42685); test: Competitive binding affinity to FRK (unknown origin) at 10 uM in presence of ATP relative to control; how it was run: as §1
[3] = target: Tyrosine-protein kinase CSK (Homo sapiens) (UniProt P41240); test: Competitive binding affinity to CSK (unknown origin) at 10 uM in presence of ATP relative to control
[4] = target: Dual specificity protein kinase CLK1 (Homo sapiens) (UniProt P49759); test: Competitive binding affinity to CLK1 (unknown origin) at 10 uM in presence of ATP relative to control
[5] = target: Calcium/calmodulin-dependent protein kinase type 1 (Homo sapiens, UniProt Q14012); test: Competitive binding affinity to CAMK1 (unknown origin) at 10 uM in presence of ATP relative to control
[6] = target: AP2-associated protein kinase 1 (Homo sapiens) (UniProt Q2M2I8); test: Competitive binding affinity to AAK1 (unknown origin) at 10 uM in presence of ATP relative to control
How it was run: (§2)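 In vitro ATP-site competition binding assay across a diverse panel of 128 kinases, with each compound tested at a single concentration. Kinase binding is expressed relative to control.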

[7] = target: Angiopoietin-1 receptor (Homo sapiens) (UniProt Q02763); test: Competitive binding affinity to TIE2 (unknown origin) at 10 uM in presence of ATP relative to control
How it was run: (§3)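 In vitro ATP-site competition binding assay across a diverse panel of 128 kinases, with compound tested at a single concentration. Kinase selectivity scores (S15) were calculated from the panel profiles.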

[8] = target: STE20-like serine/threonine-protein kinase (Homo sapiens) (UniProt Q9H2G2); test: Competitive binding affinity to SLK (unknown origin) at 10 uM in presence of ATP relative to control; how it was run: as §3
[9] = target: Ribosomal protein S6 kinase alpha-5 (Homo sapiens) (UniProt O75582); test: Competitive binding affinity to RPS6KA5 kinase domain 1 (unknown origin) at 10 uM in presence of ATP relative to control; how it was run: as §3
[10] = target: Ribosomal protein S6 kinase alpha-3 (Homo sapiens) (UniProt P51812); test: Competitive binding affinity to RPS6KA3 domain 1 (unknown origin) at 10 uM in presence of ATP relative to control; how it was run: as §3
[11] = target: Ribosomal protein S6 kinase alpha-2 (Homo sapiens) (UniProt Q15349); test: Competitive binding affinity to RPS6KA2 kinase domain 1 (unknown origin) at 10 uM in presence of ATP relative to control; how it was run: as §2
[12] = target: cAMP-dependent protein kinase catalytic subunit alpha (Homo sapiens) (UniProt P17612); test: Competitive binding affinity to PKAC-alpha (unknown origin) at 10 uM in presence of ATP relative to control; how it was run: as §3
[13] = target: Platelet-derived growth factor receptor alpha (Homo sapiens) (UniProt P16234); test: Competitive binding affinity to PDGFRA (unknown origin) at 10 uM in presence of ATP relative to control; how it was run: as §3
[14] = target: Cyclin-dependent kinase 16 (Homo sapiens) (UniProt Q00536); test: Competitive binding affinity to PCTK1 (unknown origin) at 10 uM in presence of ATP relative to control; how it was run: as §3
[15] = target: Mitogen-activated protein kinase 14 (Homo sapiens, UniProt Q16539); test: Competitive binding affinity to p38-alpha (unknown origin) at 10 uM in presence of ATP relative to control; how it was run: as §3
[16] = target: Tyrosine-protein kinase Lyn (Homo sapiens) (UniProt P07948); test: Competitive binding affinity to LYN (unknown origin) at 10 uM in presence of ATP relative to control; how it was run: as §1
[17] = target: T1, Cyclin-G-associated kinase (Homo sapiens) (UniProt O14976); test: Competitive binding affinity to GAK (unknown origin) at 10 uM in presence of ATP relative to control; how it was run: as §1
T1 sequence (whole entry): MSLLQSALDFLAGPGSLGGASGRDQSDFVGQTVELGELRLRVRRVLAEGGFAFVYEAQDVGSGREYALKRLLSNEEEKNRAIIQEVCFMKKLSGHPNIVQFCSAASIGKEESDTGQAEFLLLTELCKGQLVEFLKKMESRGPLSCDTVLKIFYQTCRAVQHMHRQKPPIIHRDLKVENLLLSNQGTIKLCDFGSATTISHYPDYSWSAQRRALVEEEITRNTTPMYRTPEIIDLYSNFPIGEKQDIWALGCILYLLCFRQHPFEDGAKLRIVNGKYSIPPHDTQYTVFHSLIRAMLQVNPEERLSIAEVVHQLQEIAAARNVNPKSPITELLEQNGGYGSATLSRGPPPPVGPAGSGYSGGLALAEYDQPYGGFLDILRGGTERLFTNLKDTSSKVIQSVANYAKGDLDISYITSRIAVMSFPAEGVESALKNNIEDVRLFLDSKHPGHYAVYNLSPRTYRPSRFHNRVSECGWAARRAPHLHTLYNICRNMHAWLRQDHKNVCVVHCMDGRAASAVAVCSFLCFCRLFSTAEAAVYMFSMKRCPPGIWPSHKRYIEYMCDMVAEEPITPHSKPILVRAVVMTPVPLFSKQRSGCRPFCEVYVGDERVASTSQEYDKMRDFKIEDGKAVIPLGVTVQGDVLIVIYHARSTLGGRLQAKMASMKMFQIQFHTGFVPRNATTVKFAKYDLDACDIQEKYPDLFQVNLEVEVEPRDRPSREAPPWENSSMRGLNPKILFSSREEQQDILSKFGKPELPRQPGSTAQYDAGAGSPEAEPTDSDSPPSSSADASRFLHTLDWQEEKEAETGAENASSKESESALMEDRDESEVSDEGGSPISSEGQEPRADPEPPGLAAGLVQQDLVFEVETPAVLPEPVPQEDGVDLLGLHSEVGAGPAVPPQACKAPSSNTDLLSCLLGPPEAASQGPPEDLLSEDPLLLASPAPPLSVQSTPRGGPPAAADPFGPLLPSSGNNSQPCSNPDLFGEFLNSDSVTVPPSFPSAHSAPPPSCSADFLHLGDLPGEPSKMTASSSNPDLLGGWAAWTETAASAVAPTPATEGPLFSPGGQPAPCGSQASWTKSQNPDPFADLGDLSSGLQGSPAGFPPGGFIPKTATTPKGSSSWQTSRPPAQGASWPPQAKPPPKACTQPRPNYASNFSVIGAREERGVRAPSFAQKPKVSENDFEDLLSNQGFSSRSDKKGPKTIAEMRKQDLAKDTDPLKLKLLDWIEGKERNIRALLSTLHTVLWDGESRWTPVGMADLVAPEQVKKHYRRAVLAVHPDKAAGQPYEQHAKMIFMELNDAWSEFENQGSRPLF

Chain of Ribosomal protein S6 kinase alpha-5 (Homo sapiens) (O75582 whole entry, looked up, the tested form may be a part): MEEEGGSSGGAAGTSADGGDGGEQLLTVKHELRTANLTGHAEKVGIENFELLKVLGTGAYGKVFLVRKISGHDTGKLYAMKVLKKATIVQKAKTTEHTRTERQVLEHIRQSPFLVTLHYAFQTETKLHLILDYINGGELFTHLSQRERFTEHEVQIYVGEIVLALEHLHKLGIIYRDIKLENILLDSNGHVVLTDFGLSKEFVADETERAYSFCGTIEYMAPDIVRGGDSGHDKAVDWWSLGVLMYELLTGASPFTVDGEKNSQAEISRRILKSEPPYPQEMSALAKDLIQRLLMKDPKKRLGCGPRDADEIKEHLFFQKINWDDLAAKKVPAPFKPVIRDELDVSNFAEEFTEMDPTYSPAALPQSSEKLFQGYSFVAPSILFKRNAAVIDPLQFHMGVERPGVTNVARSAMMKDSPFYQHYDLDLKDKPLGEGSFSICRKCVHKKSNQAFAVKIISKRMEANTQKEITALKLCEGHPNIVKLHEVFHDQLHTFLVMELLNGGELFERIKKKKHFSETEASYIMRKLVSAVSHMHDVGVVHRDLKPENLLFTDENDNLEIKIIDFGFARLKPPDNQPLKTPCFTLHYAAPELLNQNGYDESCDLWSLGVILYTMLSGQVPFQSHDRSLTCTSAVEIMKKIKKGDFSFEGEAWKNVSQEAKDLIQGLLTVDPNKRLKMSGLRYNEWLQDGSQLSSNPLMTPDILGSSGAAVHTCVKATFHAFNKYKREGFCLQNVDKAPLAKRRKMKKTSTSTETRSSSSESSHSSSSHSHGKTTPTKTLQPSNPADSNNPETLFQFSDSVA
Chain of Tyrosine-protein kinase FRK (Homo sapiens) (P42685 whole entry): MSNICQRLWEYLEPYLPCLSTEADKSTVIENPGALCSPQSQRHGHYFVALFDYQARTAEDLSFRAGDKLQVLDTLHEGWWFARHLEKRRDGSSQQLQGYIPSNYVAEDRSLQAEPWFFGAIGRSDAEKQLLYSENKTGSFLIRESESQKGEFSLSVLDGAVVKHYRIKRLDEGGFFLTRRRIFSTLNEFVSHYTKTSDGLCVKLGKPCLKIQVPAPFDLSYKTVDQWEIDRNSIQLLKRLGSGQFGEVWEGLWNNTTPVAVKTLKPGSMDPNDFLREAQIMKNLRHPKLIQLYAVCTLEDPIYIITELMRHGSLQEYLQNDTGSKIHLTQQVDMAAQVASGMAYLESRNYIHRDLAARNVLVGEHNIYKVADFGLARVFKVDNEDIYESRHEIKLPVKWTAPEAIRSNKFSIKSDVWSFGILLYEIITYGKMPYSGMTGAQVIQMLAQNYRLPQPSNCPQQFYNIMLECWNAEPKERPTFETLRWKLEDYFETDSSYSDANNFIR
Chain of Mitogen-activated protein kinase 14 (Q16539 whole entry): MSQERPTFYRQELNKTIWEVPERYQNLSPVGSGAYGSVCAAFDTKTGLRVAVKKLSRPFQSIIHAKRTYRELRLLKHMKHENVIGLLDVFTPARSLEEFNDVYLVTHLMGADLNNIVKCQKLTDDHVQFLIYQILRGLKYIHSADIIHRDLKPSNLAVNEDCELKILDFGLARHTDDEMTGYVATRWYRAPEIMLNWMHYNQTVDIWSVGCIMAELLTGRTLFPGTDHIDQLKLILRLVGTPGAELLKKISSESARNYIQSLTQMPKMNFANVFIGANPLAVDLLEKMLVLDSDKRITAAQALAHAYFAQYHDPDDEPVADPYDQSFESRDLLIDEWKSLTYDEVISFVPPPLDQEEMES
Chain of Platelet-derived growth factor receptor alpha (Homo sapiens) (P16234 whole entry): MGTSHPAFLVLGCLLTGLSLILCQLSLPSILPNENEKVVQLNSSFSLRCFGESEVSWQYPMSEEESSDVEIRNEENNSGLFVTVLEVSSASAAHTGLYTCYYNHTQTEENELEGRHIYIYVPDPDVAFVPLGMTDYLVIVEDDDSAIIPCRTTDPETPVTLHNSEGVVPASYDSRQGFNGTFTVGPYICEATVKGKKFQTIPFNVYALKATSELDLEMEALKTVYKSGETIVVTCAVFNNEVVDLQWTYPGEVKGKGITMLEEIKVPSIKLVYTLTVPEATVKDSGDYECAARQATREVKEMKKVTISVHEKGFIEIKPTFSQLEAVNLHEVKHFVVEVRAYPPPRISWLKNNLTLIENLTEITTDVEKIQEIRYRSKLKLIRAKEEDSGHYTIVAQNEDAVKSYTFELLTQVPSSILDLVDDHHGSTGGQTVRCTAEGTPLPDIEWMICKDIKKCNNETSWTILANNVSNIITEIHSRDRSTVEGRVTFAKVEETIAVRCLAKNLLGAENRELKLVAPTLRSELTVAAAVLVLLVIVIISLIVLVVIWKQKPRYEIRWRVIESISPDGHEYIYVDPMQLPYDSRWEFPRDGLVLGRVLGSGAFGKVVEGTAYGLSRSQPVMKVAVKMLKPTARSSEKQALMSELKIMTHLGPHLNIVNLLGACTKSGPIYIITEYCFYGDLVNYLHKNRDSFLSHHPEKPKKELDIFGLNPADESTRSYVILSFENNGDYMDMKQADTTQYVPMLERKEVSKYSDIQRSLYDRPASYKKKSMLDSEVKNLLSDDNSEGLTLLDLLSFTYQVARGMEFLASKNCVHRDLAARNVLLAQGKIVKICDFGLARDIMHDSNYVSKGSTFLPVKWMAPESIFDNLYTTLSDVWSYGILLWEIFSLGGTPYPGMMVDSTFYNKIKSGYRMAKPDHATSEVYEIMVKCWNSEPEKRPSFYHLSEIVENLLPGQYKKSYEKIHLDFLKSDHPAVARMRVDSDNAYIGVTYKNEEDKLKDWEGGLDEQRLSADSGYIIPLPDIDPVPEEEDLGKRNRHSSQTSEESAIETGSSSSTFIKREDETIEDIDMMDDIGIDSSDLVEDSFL
Chain of STE20-like serine/threonine-protein kinase (Homo sapiens) (Q9H2G2 whole entry, looked up, the tested form may be a part): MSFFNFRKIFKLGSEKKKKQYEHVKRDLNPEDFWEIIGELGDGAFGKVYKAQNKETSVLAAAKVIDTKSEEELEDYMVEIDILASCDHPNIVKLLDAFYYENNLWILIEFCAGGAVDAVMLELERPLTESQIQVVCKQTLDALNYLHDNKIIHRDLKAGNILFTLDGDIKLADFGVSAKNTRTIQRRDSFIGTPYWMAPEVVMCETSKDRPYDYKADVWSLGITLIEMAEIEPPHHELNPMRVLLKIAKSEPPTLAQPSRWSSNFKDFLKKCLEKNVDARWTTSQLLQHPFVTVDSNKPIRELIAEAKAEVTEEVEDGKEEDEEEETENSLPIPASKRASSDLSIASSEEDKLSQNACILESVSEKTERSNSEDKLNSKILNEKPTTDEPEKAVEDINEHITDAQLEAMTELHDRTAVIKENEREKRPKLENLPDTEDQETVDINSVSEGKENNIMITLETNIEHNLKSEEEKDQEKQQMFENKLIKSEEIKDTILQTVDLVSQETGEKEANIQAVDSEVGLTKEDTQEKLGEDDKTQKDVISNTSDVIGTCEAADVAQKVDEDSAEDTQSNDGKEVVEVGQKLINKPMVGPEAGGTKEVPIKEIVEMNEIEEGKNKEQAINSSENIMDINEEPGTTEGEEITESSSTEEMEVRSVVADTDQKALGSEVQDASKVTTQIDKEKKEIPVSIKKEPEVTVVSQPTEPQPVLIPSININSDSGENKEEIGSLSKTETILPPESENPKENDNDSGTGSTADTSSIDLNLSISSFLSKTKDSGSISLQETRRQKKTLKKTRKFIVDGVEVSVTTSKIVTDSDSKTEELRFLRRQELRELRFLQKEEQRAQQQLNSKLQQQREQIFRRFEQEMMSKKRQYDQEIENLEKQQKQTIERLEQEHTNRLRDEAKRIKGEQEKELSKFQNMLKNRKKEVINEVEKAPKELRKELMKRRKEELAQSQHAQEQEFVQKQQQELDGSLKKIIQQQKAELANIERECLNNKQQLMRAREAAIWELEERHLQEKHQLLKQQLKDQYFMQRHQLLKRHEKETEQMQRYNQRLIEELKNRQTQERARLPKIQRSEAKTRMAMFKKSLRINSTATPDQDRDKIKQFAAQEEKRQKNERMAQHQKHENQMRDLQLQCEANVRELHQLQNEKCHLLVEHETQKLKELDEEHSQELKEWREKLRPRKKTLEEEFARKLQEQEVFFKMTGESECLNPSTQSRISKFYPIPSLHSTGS
Chain of Cyclin-dependent kinase 16 (Homo sapiens) (Q00536 whole entry): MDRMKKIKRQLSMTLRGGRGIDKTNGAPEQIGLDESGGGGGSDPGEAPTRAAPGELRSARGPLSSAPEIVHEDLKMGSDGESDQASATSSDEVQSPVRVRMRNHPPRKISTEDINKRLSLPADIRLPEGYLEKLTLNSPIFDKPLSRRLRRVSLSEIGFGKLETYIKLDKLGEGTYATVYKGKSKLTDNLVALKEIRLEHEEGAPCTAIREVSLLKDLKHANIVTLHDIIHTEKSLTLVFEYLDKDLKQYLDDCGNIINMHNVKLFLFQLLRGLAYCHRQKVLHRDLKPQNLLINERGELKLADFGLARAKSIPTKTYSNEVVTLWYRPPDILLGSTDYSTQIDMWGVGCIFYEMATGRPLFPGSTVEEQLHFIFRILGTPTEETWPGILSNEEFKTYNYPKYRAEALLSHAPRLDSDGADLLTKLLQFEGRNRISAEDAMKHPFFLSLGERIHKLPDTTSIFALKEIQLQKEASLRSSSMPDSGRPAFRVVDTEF
Chain of Tyrosine-protein kinase CSK (Homo sapiens) (P41240 2-450 limits assumed): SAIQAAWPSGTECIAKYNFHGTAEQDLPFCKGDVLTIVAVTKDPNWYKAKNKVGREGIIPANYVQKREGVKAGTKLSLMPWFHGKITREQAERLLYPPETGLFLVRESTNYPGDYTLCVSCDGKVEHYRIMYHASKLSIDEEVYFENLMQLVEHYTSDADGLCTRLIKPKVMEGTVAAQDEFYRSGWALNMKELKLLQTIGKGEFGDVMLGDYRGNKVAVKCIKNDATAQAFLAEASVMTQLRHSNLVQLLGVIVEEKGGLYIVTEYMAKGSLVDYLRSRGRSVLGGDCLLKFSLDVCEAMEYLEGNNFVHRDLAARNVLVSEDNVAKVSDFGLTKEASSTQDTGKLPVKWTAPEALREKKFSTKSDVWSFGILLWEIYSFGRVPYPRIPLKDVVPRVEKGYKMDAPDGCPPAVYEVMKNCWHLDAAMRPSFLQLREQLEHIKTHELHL

SMILES	inhibition [1] [%]	inhibition [2] [%]	inhibition [3] [%]	inhibition [4] [%]	inhibition [5] [%]	inhibition [6] [%]	inhibition [7] [%]	inhibition [8] [%]	inhibition [9] [%]	inhibition [10] [%]	inhibition [11] [%]	inhibition [12] [%]	inhibition [13] [%]	inhibition [14] [%]	inhibition [15] [%]	inhibition [16] [%]	inhibition [17] [%]
N[C@H]1CC[C@H](Nc2nccc(-n3nnc4ccccc43)n2)CC1	80	< 50	< 50	100	89	99	< 50	< 50	70	84	91	< 50	< 50	100	< 50	< 50	91
O[C@H]1CC[C@H](Nc2nccc(-c3n[nH]c4ccccc34)n2)CC1	77	< 50	< 50	100	98	99	< 50	99	< 50	97	99	< 50	98	100	< 50	< 50	100
CS(=O)(=O)CCCOc1cccc2c1ccn2-c1ccnc(N[C@H]2CC[C@H](C(=O)N3CCC(O)CC3)CC2)n1	–	–	–	–	> 85	–	–	–	–	–	–	–	–	–	> 85	–	–
O=C([C@H]1CC[C@H](Nc2nccc(-n3nnc4ccccc43)n2)CC1)N1CCOCC1	81	< 50	< 50	87	< 50	98	< 50	< 50	< 50	90	100	< 50	< 50	91	< 50	< 50	100

Results, then the compound that gave them:

inhibition [1] [%]	inhibition [2] [%]	inhibition [3] [%]	inhibition [4] [%]	inhibition [5] [%]	inhibition [6] [%]	inhibition [7] [%]	inhibition [8] [%]	inhibition [9] [%]	inhibition [10] [%]	inhibition [11] [%]	inhibition [12] [%]	inhibition [13] [%]	inhibition [14] [%]	inhibition [15] [%]	inhibition [16] [%]	inhibition [17] [%]	SMILES
< 50	< 50	< 50	93	76	95	< 50	< 50	< 50	< 50	73	< 50	72	99	< 50	< 50	100	O[C@H]1CC[C@H](Nc2nccc(-n3ncc4ccccc43)n2)CC1
< 50	< 50	< 50	91	73	70	< 50	< 50	< 50	< 50	< 50	< 50	< 50	99	< 50	< 50	91	O[C@H]1CC[C@H](Nc2nccc(-n3ccc4ccccc43)n2)CC1
< 50	< 50	< 50	95	< 50	98	< 50	< 50	< 50	77	95	< 50	< 50	100	< 50	< 50	100	O[C@H]1CC[C@H](Nc2nccc(-n3nnc4ccccc43)n2)CC1
